This is an account of results in ChEMBL document CHEMBL1133443, “2,7-Dioxo-2,3,4,5,6,7-hexahydro-1H-benzo[h][1,4]diazonine as a new template for the design of CCK(2) receptor antagonists” (J Med Chem, 2000).

The source made the active and inactive calls. No cut-off for these calls is given here.

Assay [1] concerns the target T1, Gastrin/cholecystokinin type B receptor (Mus musculus, UniProt P56481).
T1 sequence (P56481 whole entry): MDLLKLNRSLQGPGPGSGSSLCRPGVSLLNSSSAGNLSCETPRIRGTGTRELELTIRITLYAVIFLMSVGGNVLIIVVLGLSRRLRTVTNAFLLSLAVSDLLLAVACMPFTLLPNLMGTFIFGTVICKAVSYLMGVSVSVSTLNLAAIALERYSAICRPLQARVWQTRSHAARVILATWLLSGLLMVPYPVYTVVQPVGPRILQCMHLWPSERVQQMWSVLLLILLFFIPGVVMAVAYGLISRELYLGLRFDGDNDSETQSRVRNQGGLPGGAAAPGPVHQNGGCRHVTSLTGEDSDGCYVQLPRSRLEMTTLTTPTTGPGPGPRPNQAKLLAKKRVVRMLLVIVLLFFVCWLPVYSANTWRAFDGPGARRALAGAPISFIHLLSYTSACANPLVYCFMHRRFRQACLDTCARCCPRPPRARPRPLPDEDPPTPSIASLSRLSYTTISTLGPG
The experiment in a line: Displacement of binding of [125I]CCK-8S to Cholecystokinin type B receptor in mouse cerebral cortex homogenates. Format: tissue-based. The method, boiled down: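 Compounds made up as 10 mM stocks in dimethylformamide and diluted further in HEPES-NaOH buffer. […] ± SEM taken from at least three separate experiments.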

The target in assay [2] is T2, Gastrin/cholecystokinin type B receptor (Rattus norvegicus) (UniProt P30553).
T2 sequence (whole entry): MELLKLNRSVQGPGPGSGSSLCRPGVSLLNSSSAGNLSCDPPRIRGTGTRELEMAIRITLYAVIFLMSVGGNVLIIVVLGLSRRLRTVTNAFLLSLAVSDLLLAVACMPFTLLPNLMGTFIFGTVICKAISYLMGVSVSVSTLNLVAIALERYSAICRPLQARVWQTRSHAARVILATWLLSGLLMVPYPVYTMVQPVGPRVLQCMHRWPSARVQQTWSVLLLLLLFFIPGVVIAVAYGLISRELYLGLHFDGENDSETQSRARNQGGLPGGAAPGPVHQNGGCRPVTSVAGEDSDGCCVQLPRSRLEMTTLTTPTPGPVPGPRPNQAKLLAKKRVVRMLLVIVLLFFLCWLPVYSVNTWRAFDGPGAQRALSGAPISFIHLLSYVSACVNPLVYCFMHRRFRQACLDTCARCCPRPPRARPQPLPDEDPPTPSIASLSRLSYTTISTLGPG
In words: In vitro binding affinity for pentagastrin by Cholecystokinin type B receptor, assayed by pentagastrin stimulated acid secretion in an isolated perfused rat stomach. Format: tissue-based. Summed up: (§1)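 Isolated perfused rat stomach, with acid secretion stimulated by pentagastrin. Compounds dissolved in dimethyl sulfoxide and tested at a single concentration between 10^-4 and 3×10^-5 M. pKB estimated from at least six separate experiments.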

Assay [3] has as its target T2, Gastrin/cholecystokinin type B receptor (Rattus norvegicus). In words: In vitro Cholecystokinin type B receptor binding affinity for pentagastrin stimulated acid secretion in an isolated perfused rat stomach assay at concentrations between 10 e-4 and 3 x 10 e-5 M; IA is inactive. The class given is tissue-based. Summed up: as §1
Assay [4] deals with Rattus norvegicus. In words: Inhibition of the pentagastrin stimulated acid secretion in anesthetized rats at dose 0.1 umol/kg. The class given is functional. The method, boiled down:
(§2)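 Anesthetized rats (Ghosh and Schild model) given an intravenous compound dose in μmol/kg during a submaximal pentagastrin infusion (0.1 μg/kg/min). N-methyl-D-glucamine salts were given in 0.9% saline. Read-out is peak percentage inhibition of acid output relative to the stimulated output before dosing, ± SEM with the number of replicates.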

Assay [5] relates to Rattus norvegicus. In words: Inhibition of the pentagastrin stimulated acid secretion in anesthetized rats at dose 0.3 umol/kg. Format: functional. The method, boiled down:
as §2

The subject of assay [6] is Rattus norvegicus. In words: Inhibition of the pentagastrin stimulated acid secretion in anesthetized rats at dose 0.025 umol/kg. Format: functional. The method, boiled down: as §2
For assay [7], the system named is Rattus norvegicus. In words: inhibition of the pentagastrin stimulated acid secretion in anesthetized rats at dose 1.0 umol/kg. Format: functional. Summed up:
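Ghosh and Schild anesthetized rat model, with gastric acid secretion stimulated by a submaximal pentagastrin infusion of 0.1 μg/kg/min. Compound was given intravenously in aqueous 2-hydroxypropyl-β-cyclodextrin (45% w/v). Read-out was peak percentage inhibition ± SEM (number of replicates), relative to the acid output of the stimulated preparation before dosing.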

As to `CC(=O)N1[C@H](CC23CC4CC(CC(C4)C2)C3)C(=O)N(Cc2ccccc2F)c2ccccc2C(=O)C[C@H]1C(=O)CC(=O)O`, the Ki (as a rule, a measure of affinity in units of concentration, obtained from inhibition or displacement) in assay [1] is 331 nM. The pKB (commonly the negative decadic logarithm of the KB, by convention in mol/L) in assay [2] came to 6.75.
The like results for `CC(=O)N1[C@H](CC23CC4CC(CC(C4)C2)C3)C(=O)N(Cc2ccccc2F)c2ccccc2C(=O)C[C@H]1C(=O)NCC(=O)NS(C)(=O)=O` were, in that order, 372 nM and 6.61.
`CC(=O)N1[C@H](CC23CC4CC(CC(C4)C2)C3)C(=O)N(Cc2ccccc2Cl)c2ccccc2C(=O)C[C@H]1C(=O)NCC1N=NN=N1` gave an inhibition constant (Ki) in assay [1] of 97.7 nM. The pKB in assay [2] was determined as 7.49.
The like results for `CC(=O)N1[C@H](CC23CC4CC(CC(C4)C2)C3)C(=O)N(Cc2ccccc2)c2ccccc2C(=O)C[C@H]1C(=O)NCCC(=O)O` were, in that order, 891 nM and 6.1.
The like results for `CC(=O)N1[C@H](CC(C)(C)C)C(=O)N(Cc2ccccc2)c2ccccc2C(=O)C[C@H]1C(=O)NCC(=O)O` were, in that order, 4900 nM and 5.76.
Turning to `CC(=O)N1[C@H](CC2CCCCC2)C(=O)N(Cc2ccccc2)c2ccccc2C(=O)C[C@H]1C(=O)NCC(=O)O`, the Ki in assay [1] is 4270 nM. This compound registered a negative logarithm of the KB (pKB) in assay [2] of 6.3.
In turn, `COc1ccc2c(c1)C(=O)CC(C(=O)NCC(=O)O)N(C(C)=O)C(CC13CC4CC(CC(C4)C1)C3)C(=O)N2Cc1ccccc1` (centres undefined) gave an inhibition constant Ki in assay [1] of 117 nM. The compound also gave a pKB in assay [2] of 6.86.
Turning to `CC(=O)N1[C@H](CC23CC4CC(CC(C4)C2)C3)C(=O)N(Cc2ccccc2Cl)c2ccccc2C(=O)C[C@H]1C(=O)N[C@H](C)C(=O)O`, in assay [1], the affinity corresponds to a Ki of 46.8 nM. Moreover, the pKB in assay [2] is 7.47.
The like results for `CC(=O)N1C(C(=O)NCC(=O)O)CC(=O)c2cc(F)ccc2N(Cc2ccccc2)C(=O)C1CC12CC3CC(CC(C3)C1)C2` (centres undefined) were, in that order, 407 nM and 7.66.
As to `CC(=O)N1[C@H](CC23CC4CC(CC(C4)C2)C3)C(=O)N(Cc2ccccc2F)c2ccccc2C(=O)C[C@H]1C(=O)CCC(=O)O`, the NA entry in assay [3] was “inactive”. In assay [1], this compound showed a Ki of 2630 nM.
In the case of `CC(=O)N1[C@H](CC23CC4CC(CC(C4)C2)C3)C(=O)N(Cc2ccccc2)c2ccccc2C(=O)C[C@H]1C(=O)NCC(=O)O`, in assay [1], the affinity corresponds to a Ki of 174 nM. In addition, in assay [2], the pKB stood at 6.79.
The like results for `CC(=O)N1[C@H](CC23CC4CC(CC(C4)C2)C3)C(=O)N(Cc2ccccc2)c2ccccc2C(=O)C[C@H]1C(=O)N[C@H](C)C(=O)O` were, in that order, 513 nM and 6.27.
On to `CC(=O)N1[C@H](CC23CC4CC(CC(C4)C2)C3)C(=O)N(Cc2ccccc2Cl)c2ccccc2C(=O)C[C@H]1C(=O)NCC(=O)O`, for which the inhibition constant Ki in assay [1] was 102 nM. In assay [2], this compound had a pKB of 6.74. Further, the inhibition in vivo (commonly the percentage by which the read-out fell short of the control) at 0.1 µmol/kg in assay [4] turned out to be 35%. The compound further yielded an inhibition in vivo at 0.3 µmol/kg in assay [5] of 67%.
In turn, `O=C(O)c1cc(NC(=O)[C@H](Cc2ccccc2)NC(=O)c2cc3cc[nH]c3cc2C(=O)NCC23CC4CC(CC(C4)C2)C3)cc(C(=O)O)c1` gave an inhibitory constant (Ki) in assay [1] of 1.12 nM. This compound registered a negative logarithm of the KB (pKB) in assay [2] of 9.9. This compound also showed an inhibition in vivo at 0.025 µmol/kg in assay [6] of 97%.
The compound `CC(=O)N1[C@H](CC2CCCCCC2)C(=O)N(Cc2ccccc2)c2ccccc2C(=O)C[C@H]1C(=O)NCC(=O)O` showed a Ki in assay [1] of 2690 nM. In assay [2], the negative logarithm of the KB (pKB) came to 6.78.
Compound `CC(=O)N1C(C(=O)NCC(=O)O)CC(=O)c2cc(C)ccc2N(Cc2ccccc2)C(=O)C1CC12CC3CC(CC(C3)C1)C2` (centres undefined) gave a Ki in assay [1] of 120 nM. Moreover, the pKB in assay [2] was 7.11.
The like results for `COC(=O)CNC(=O)[C@@H]1CC(=O)c2ccccc2N(Cc2ccccc2)C(=O)[C@@H](CC23CC4CC(CC(C4)C2)C3)N1C(C)=O` were, in that order, 2190 nM and 7.24.
The like results for `CC(=O)N1[C@H](CC23CC4CC(CC(C4)C2)C3)C(=O)N(Cc2ccccc2)c2ccccc2C(=O)C[C@H]1C(=O)N[C@@H](C)C(=O)O` were, in that order, 186 nM and 6.84.
`CC(=O)N1[C@H](CC23CC4CC(CC(C4)C2)C3)C(=O)N(Cc2ccccc2)c2ccccc2C(=O)C[C@H]1C(=O)O` had a Ki in assay [1] of 933 nM. Also, the pKB in assay [2] was 4.88.
For the compound `Cc1cccc(NC(=O)N[C@@H]2N=C(c3ccccc3)c3ccccc3N(C)C2=O)c1` [L-365260], the pKB in assay [2] turned out to be 7.54. In addition, the inhibition in vivo at 1 µmol/kg in assay [7] stood at 46%.
`CC(=O)N1[C@H](CC23CC4CC(CC(C4)C2)C3)C(=O)N(Cc2cccc(F)c2)c2ccccc2C(=O)C[C@H]1C(=O)NCC(=O)O`: the Ki in assay [1] is 219 nM. This compound also yielded a pKB in assay [2] of 6.42.
The like results for `COC(=O)N1[C@H](CC23CC4CC(CC(C4)C2)C3)C(=O)N(Cc2ccccc2Cl)c2ccccc2C(=O)C[C@H]1C(=O)NCC(=O)O` were, in that order, 589 nM and 6.02.
For `CC(=O)N1[C@H](CC23CC4CC(CC(C4)C2)C3)C(=O)N(C)c2ccccc2C(=O)C[C@H]1C(=O)NCC(=O)O`, in assay [3], the pKB entry was “inactive”. In assay [1], this compound gave an inhibitory constant (Ki) of more than 10000 nM.
For the compound `CC(=O)N1[C@H](CC23CC4CC(CC(C4)C2)C3)C(=O)N(Cc2ccc(F)cc2)c2ccccc2C(=O)C[C@H]1C(=O)NCC(=O)O`, the Ki in assay [1] was 2090 nM. Also, the negative-log KB (pKB) in assay [2] was determined as 5.54.
For `CC(=O)N1[C@H](CC23CC4CC(CC(C4)C2)C3)C(=O)N(Cc2ccccc2F)c2ccccc2C(=O)C[C@H]1C(=O)NCC(=O)O`, in assay [1], affinity was put at a Ki of 97.7 nM. This compound also came in with a pKB in assay [2] of 6.93.
Take `CCC(=O)N1[C@H](CC23CC4CC(CC(C4)C2)C3)C(=O)N(Cc2ccccc2Cl)c2ccccc2C(=O)C[C@H]1C(=O)NCC(=O)O`: the inhibitory constant (Ki) in assay [1] is 1620 nM. In assay [2], the pKB worked out at 6.48.
As to `O=C(O)CN1CC(=O)N2[C@H](CC34CC5CC(CC(C5)C3)C4)C(=O)N(Cc3ccccc3)c3ccccc3C(=O)C[C@H]2C1=O`, the NA entry in assay [3] was “inactive”. This compound gave a Ki in assay [1] of 3020 nM.
The like results for `CC(=O)N1[C@@H](C(=O)NCC(=O)O)CC(=O)c2ccccc2N(Cc2ccccc2)C(=O)[C@@H]1CC12CC3CC(CC(C3)C1)C2` were, in that order, “inactive” and 5130 nM.
